The array DNA melting data of Ke et al. (doi:10.1101/2024.01.08.574731)

What was measured:
[1] = melting temperature; fluorescence melt of hairpins on a sequencing array, two-state fit, raised by 9.35 °C to match UV melts; settings: sodium 0.088 M
Outline: (§1)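 Folding enthalpy and melting temperature come from bootstrapped two-state fits to Cy3 fluorescence of library hairpins carrying annealed Cy3 and quencher oligos on a sequenced MiSeq flow cell. Imaging was done in 50 mM Na-HEPES pH 8.0, 25 mM NaCl, stepping by 2.5 °C up to 60 °C, and signals were normalised to pre-quench Cy3 and to control constructs. Results of four replicates were combined by inverse variance, and fitted temperatures were raised by 9.35 °C to match UV melts.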

[2] = folding enthalpy; higher = less favourable; fluorescence melt of hairpins on a sequencing array, two-state fit; settings: sodium 0.088 M
Outline: as §1

GGACCTGGAAACAGATCC (((.(((....))).)))
Tm [1]: 40.2 °C
folding enthalpy [2]: -28.7 kcal/mol

GGACCTGGAAACGGGTCC (((((.(....).)))))
Tm [1]: 58.3 °C
folding enthalpy [2]: -45 kcal/mol

GGACGACCGAAAGGTTCC (((..(((....))))))
Tm [1]: 31.3 °C
folding enthalpy [2]: -13.8 kcal/mol

GGACGAGCGAAAGCTTCC (((..(((....))))))
Tm [1]: 29.5 °C
folding enthalpy [2]: -9.29 kcal/mol

GGACGCGAAAGCGAATCC ((((((....)))..)))
Tm [1]: 36.5 °C
folding enthalpy [2]: -13.5 kcal/mol

GGACGCGAAAGCGCTTCC ((((((....)))..)))
Tm [1]: 47.5 °C
folding enthalpy [2]: -13.2 kcal/mol

GGACGCGAAAGCGTGTCC ((((((....)))..)))
Tm [1]: 54 °C
folding enthalpy [2]: -12.7 kcal/mol

GGACGCGGAAACGCACCC ((..(((....)))..))
Tm [1]: 33.7 °C
folding enthalpy [2]: -10.1 kcal/mol

GGACGCGGAAACGTGTCC ((((.((....)).))))
Tm [1]: 62.2 °C
folding enthalpy [2]: -43.4 kcal/mol

GGACGGGGAAACCTGTCC ((((.((....)).))))
Tm [1]: 56.8 °C
folding enthalpy [2]: -44.5 kcal/mol

GGACTACGAAAGTACTCC (((.(((....))).)))
Tm [1]: 34.9 °C
folding enthalpy [2]: -13.3 kcal/mol

GGACTACGAAAGTATTCC (((.(((....))).)))
Tm [1]: 39.2 °C
folding enthalpy [2]: -34.8 kcal/mol

GGACTAGGAAACTAGCCC ((.((((....)))).))
Tm [1]: 42.1 °C
folding enthalpy [2]: -24.5 kcal/mol

GGACTAGGAAACTAGTCC (((((((....)))))))
Tm [1]: 61.5 °C
folding enthalpy [2]: -44 kcal/mol

GGACTAGGAAACTAGTTC (.(((((....))))).)
Tm [1]: 41.3 °C
folding enthalpy [2]: -31.9 kcal/mol

GGACTCGAAAGAGCATCC ((((((....)))..)))
Tm [1]: 24.9 °C
folding enthalpy [2]: -9.49 kcal/mol

GGACTCGAAAGAGGATCC ((((((....)))..)))
Tm [1]: 37 °C
folding enthalpy [2]: -17.9 kcal/mol

GGACTCGAAAGAGGCTCC ((((((....)))..)))
Tm [1]: 48.9 °C
folding enthalpy [2]: -13.3 kcal/mol

GGACTCGAAAGAGTTTCC ((((((....)))..)))
Tm [1]: 36.8 °C
folding enthalpy [2]: -13.8 kcal/mol

GGACTCGGAAACGAATCC (((.(((....))).)))
Tm [1]: 40.9 °C
folding enthalpy [2]: -26.7 kcal/mol

GGACTCGGAAACGGGTCC ((((.((....)).))))
Tm [1]: 57.4 °C
folding enthalpy [2]: -36.4 kcal/mol

GGACTGAAAAGTCC (((((....)))))
Tm [1]: 59.9 °C
folding enthalpy [2]: -25.9 kcal/mol

GGACTGGAAACAGTCC ((((((....))))))
Tm [1]: 59.8 °C
folding enthalpy [2]: -30.2 kcal/mol

GGACTGGCGAAAGCCTCC (((..(((....))))))
Tm [1]: 31.6 °C
folding enthalpy [2]: -9.14 kcal/mol

GGACTGGGAAACCGGTCC ((((.((....)).))))
Tm [1]: 58.6 °C
folding enthalpy [2]: -39.9 kcal/mol

GGACTGGGAAACTGGTCC ((((..(....)..))))
Tm [1]: 45.5 °C
folding enthalpy [2]: -25 kcal/mol

GGACTTCGAAAGAATCC (((.(((....))))))
Tm [1]: 35.2 °C
folding enthalpy [2]: -21.7 kcal/mol

GGACTTCGAAAGAATTCC (((.(((....))).)))
Tm [1]: 36.8 °C
folding enthalpy [2]: -31.9 kcal/mol

GGACTTGGAAACAAGTCC (((((((....)))))))
Tm [1]: 64.7 °C
folding enthalpy [2]: -51.1 kcal/mol

GGACTTGGAAACGAGTCC (((((.(....).)))))
Tm [1]: 52.4 °C
folding enthalpy [2]: -39.4 kcal/mol

GGAGAAGGAAACTCCTCC ((((.((....)).))))
Tm [1]: 36 °C
folding enthalpy [2]: -22.6 kcal/mol

GGAGACGAAAGTCCATCC ((((((....)))..)))
Tm [1]: 30.3 °C
folding enthalpy [2]: -10.1 kcal/mol

GGAGAGCGAAAGCTTTCC (((.(((....))).)))
Tm [1]: 53.6 °C
folding enthalpy [2]: -31.6 kcal/mol

GGAGAGGAAACTCTCC ((((((....))))))
Tm [1]: 56.9 °C
folding enthalpy [2]: -35.1 kcal/mol

GGAGAGGGAAACCTCTTC (.(((((....))))).)
Tm [1]: 45.8 °C
folding enthalpy [2]: -21.5 kcal/mol

GGAGATCGAAAGATTTCC (((.(((....))).)))
Tm [1]: 46.5 °C
folding enthalpy [2]: -33 kcal/mol

GGAGATTCGAAAGAATCC (((..(((....))))))
Tm [1]: 38.7 °C
folding enthalpy [2]: -13.3 kcal/mol

GGAGCAGGAAACTGCTCC (((((((....)))))))
Tm [1]: 69.1 °C
folding enthalpy [2]: -33.4 kcal/mol
